Laboratory results from paper PMC7613447 (Bioorganic & medicinal chemistry, 2022).
Where a SMILES comes first, the peptide text is derived from it. [ ]: non-standard residue; d: D form. 1Nal = N[C@@H](Cc1cccc2ccccc12)C(=O)O; 2Nal = N[C@@H](Cc1ccc2ccccc2c1)C(=O)O

How the values were obtained:
PP1 = PP1 (Homo sapiens, UniProt P62136); test: ALPHA assay, competition with Biotin-PDP2 for the RVxF binding site of His-PP1
Method in brief: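 Competition binding with 200 nM His-PP1 and 67 nM biotin-PDP2 in 50 mM Tris-Cl pH 7.5, 150 mM NaCl, 0.05% Tween 20, 1 mM MnCl₂, 0.1% BSA. Serial dilutions of test compound were added for 60 min at rt. Streptavidin-donor and anti-His-acceptor beads (5 μg/ml final) were then added for 90 min at rt in the dark. Excitation was 680 nm, emission 570 nm. The non-specific control used 22 nM GST(His-biotin).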

PP1 and Inhibitor 2 = PP1 and Inhibitor 2 (Homo sapiens, UniProt P62136); test: Disruption of the interaction between PP1 and Inhibitor 2; type: biochemical; settings: for EC50 of the disruption of the interaction between PP1 and Inhibitor 2: starting at 50% inhibition of PP1 with I2, DiFMUP as substrate; for activity in disrupting PP1:I2 (in words): in vitro, Table 1 conditions; for PP1 activity reached (efficacy): maximum of dose-response, around 50% starting inhibition (Supp. Fig. 2E, F)
PP1 and Inhibitor 2, sequence (P62136 whole entry): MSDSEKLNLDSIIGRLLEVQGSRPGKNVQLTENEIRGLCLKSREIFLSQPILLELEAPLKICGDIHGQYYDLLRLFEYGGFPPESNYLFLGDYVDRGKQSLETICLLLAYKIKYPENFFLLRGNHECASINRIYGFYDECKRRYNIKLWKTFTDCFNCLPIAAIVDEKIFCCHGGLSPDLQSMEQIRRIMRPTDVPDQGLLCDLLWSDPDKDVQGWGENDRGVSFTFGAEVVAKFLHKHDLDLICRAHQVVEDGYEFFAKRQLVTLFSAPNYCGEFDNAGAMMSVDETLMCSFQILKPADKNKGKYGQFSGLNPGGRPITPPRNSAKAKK

HeLa cells = test: Calcium release assay, Fluo-4 imaging in intact HeLa cells; type: cell-based; settings: Fluo-4, Ca^2+-containing imaging buffer
Method in brief: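 HeLa Kyoto cells were grown in low-glucose DMEM with 10% FBS, penicillin/streptomycin and L-glutamine at 37 °C, 5% CO₂, then seeded in chamber slides the day before imaging (~80% confluent). Cells were loaded with 0.5 μM Fluo-4 in HEPES pH 7.4 imaging buffer containing 1.2 mM CaCl₂ for 30 min at rt, then washed. Confocal imaging used ex 488/em 516 nm: 2 min baseline, then 30 min after compound addition. Buffer and a PP1-disrupting peptide served as controls. Responding cells were counted.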

PP1 by I2 = settings: starting inhibition of PP1 by I2 of 50%; cited from earlier work

PP1, sequence (P62136 whole entry): as above

## CC(C)[C@H](NC(=O)[C@@H](N)CCCNC(=N)N)C(=O)N[C@H](C(=O)N[C@@H](Cc1ccccc1)C(=O)O)[C@@H](C)O [Compound 1, RVTF] (H-RVTF-OH)
PP1
  IC50: 124 µM

## CC[C@H](C)[C@H](NC(=O)[C@@H](N)CCCNC(=N)N)C(=O)N[C@H](C(=O)N[C@@H](Cc1ccccc1)C(=O)O)[C@@H](C)O [Compound 3, RITF] (H-RITF-OH)
PP1 and Inhibitor 2
  EC50 of the disruption of the interaction between PP1 and Inhibitor 2: Slightly active at 500 μM

## CC(C)C[C@H](NC(=O)[C@@H](N)CCCNC(=N)N)C(=O)N[C@H](C(=O)N[C@@H](Cc1ccccc1)C(=O)O)[C@@H](C)O [Compound 4, RLTF] (H-RLTF-OH)
PP1 and Inhibitor 2
  EC50 of the disruption of the interaction between PP1 and Inhibitor 2: Slightly active at 500 μM

## CC(C)[C@H](NC(=O)[C@@H](N)CCCNC(=N)N)C(=O)NCC(=O)N[C@@H](Cc1ccccc1)C(=O)O [Compound 6, RVGF] (H-RVGF-OH)
PP1 and Inhibitor 2
  EC50 of the disruption of the interaction between PP1 and Inhibitor 2: Slightly active at 500 μM

## CC(C)[C@H](NC(=O)[C@@H](NC(=O)[C@@H](N)CCCNC(=N)N)C(C)C)C(=O)N[C@@H](Cc1ccccc1)C(=O)O [Compound 7, RVVF] (H-RVVF-OH)
PP1 and Inhibitor 2
  EC50 of the disruption of the interaction between PP1 and Inhibitor 2: Slightly active at 500 μM

## CC(C)[C@H](NC(=O)[C@@H](N)CCCNC(=N)N)C(=O)N[C@@H](CCC(=O)O)C(=O)N[C@@H](Cc1ccccc1)C(=O)O [Compound 13, RVEF] (H-RVEF-OH)
PP1 and Inhibitor 2
  EC50 of the disruption of the interaction between PP1 and Inhibitor 2: Slightly active at 500 μM

## CC(C)[C@H](NC(=O)[C@@H](NC(=O)[C@@H](N)Cc1ccccc1)[C@@H](C)O)C(=O)N[C@@H](CCCNC(=N)N)C(=O)O [Compound 25, FTVR] (H-FTVR-OH)
PP1 and Inhibitor 2
  activity in disrupting PP1:I2 (in words): inactive

## CC(C)[C@@H](NC(=O)[C@@H](Cc1c[nH]cn1)NC(=O)[C@H](N)Cc1ccccc1)C(=O)N[C@H](CCCNC(=N)N)C(=O)O [Compound 27, dFdHdVdR]
PP1 and Inhibitor 2
  EC50 of the disruption of the interaction between PP1 and Inhibitor 2: Slightly active at 500 μM

## CC(=O)N[C@@H](CCCNC(=N)N)C(=O)N[C@H](C(=O)N[C@H](C(=O)N[C@@H](Cc1ccccc1)C(=O)O)[C@@H](C)O)C(C)C [Compound 28, Ac-RVTF] (Ac-RVTF-OH)
PP1 and Inhibitor 2
  activity in disrupting PP1:I2 (in words): inactive

## CC(C)[C@H](NC(=O)[C@H](CCCNC(=N)N)NC(=O)[C@@H](N)CCCCN)C(=O)N[C@@H](Cc1c[nH]cn1)C(=O)N[C@@H](Cc1cccc2ccccc12)C(N)=O [Compound 48, KRVH-(1-NaI)-NH2] (H-KRVH[1Nal]-NH2)
PP1 and Inhibitor 2
  PP1 activity reached (efficacy): around 80%

## CC(C)[C@H](NC(=O)[C@H](CCCNC(=N)N)NC(=O)[C@@H](N)CCCCN)C(=O)N[C@@H](Cc1c[nH]cn1)C(=O)N[C@@H](Cc1ccc2ccccc2c1)C(N)=O [Compound 49, KRVH-(2-NaI)-NH2] (H-KRVH[2Nal]-NH2)
PP1 and Inhibitor 2
  PP1 activity reached (efficacy): around 80%

## Ac-KRVHF-NH2 [Compound 34, Ac-KRVHF-NH2]
HeLa cells
  calcium spiking in living HeLa cells (in words): inactive

## RKIQFT
PP1 by I2
  EC50: 54 µM
